The source of these data is the RNAGym collection of RNA variant scans (doi:10.1126/science.aae0568).

This sample holds only a part of the variants without activity.

To fix the notation:
B1: tRNA (parent)
chain: GUUCCGUUGGCGUAAUGGUAACGCGUCUCCCUCCUAAGGAGAAGACUGCGGGUUCGAGUCCCGUACGGAACG

The variants in the data set derive from B1. As to the kind of experiment: yeast fitness relative to wild type (ratio to wild type); higher = fitter; tRNA-Arg(CCU), competitive growth, 37 C, YPD. The method in brief: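 Changes in genotype frequencies gave Darwinian fitness relative to wild type. Frequencies were read by 100-nucleotide paired-end sequencing of gene amplicons before and after pooled Saccharomyces cerevisiae strains, carrying tRNA-Arg(CCU) gene variants at the native locus, were competed in YPD at 37°C for 24 hours in six replicates. A genotype was kept only with ≥ 100 starting reads, and estimates < 0.5 were set to 0.5.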
Take C11G U32C A40U: the yeast fitness was found to be 0.662.

Take C11G C61U: the yeast fitness was 0.656.

As to C11G C61A, the yeast fitness was determined as 0.546.

On to C11G C61G, for which the yeast fitness was determined as 0.705.

C11G C30U G41C G50A G67C: the yeast fitness is at most 0.5.

Consider C11G C46A C49U U54C C60U, for which the yeast fitness was at most 0.5.

For the variant C11G U32A, the yeast fitness was at most 0.5.

Turning to C11G U13G C60U, the yeast fitness was at most 0.5.

For C11G C22U A40G C60G G63C, the yeast fitness is at most 0.5.

Turning to C11G G17A C22U C27U C33G, the yeast fitness is at most 0.5.

As for C11G U32A A36G C46U, the yeast fitness stood at 0.592.

Regarding C11G U16A C49A, the yeast fitness was at most 0.5.

For C11G C30U U35A U53G A70C, the yeast fitness was at most 0.5.

Regarding C11G C27U C33U C62G, the yeast fitness was at most 0.5.

For the variant C11G U16A A65G, the yeast fitness turned out to be 0.567.

Take C11U A14C A15G U26A C34A C46G: the yeast fitness is 0.637.

For the variant C11G U16A C24U G50C C66U, the yeast fitness is at most 0.5.

Consider C11G C27U A43C C61G, for which the yeast fitness was at most 0.5.

In the case of C11G U28A A70U, the yeast fitness was at most 0.5.

Turning to C11G C24G G52C C55G, the yeast fitness amounted to 0.813.

For the variant C11G G50A C61U, the yeast fitness was determined as 0.566.

Turning to C11G C34U, the yeast fitness turned out to be 0.672.

In the case of C11G C34G, the yeast fitness came to 0.524.

C11G C34A: the yeast fitness was determined as 0.585.

C11G C29A A43C U64C: the yeast fitness is at most 0.5.

On to C11G G17A U19C, for which the yeast fitness is at most 0.5.

As to C11G C30U A65G, the yeast fitness turned out to be 0.595.

Consider C11G U16A U47C, for which the yeast fitness is 0.655.

On to C11G C49U G63A, for which the yeast fitness was at most 0.5.

For the variant C11G U54A, the yeast fitness is at most 0.5.

Take C11G C34A A36U C60A: the yeast fitness was at most 0.5.

Regarding C11G G41A G67U G68C, the yeast fitness is 0.569.

Regarding C11G U13G C61U, the yeast fitness is at most 0.5.

On to C11G U13G A21G A65G, for which the yeast fitness is at most 0.5.

As to C11G G67C, the yeast fitness was determined as 0.581.

On to C11G C27G C31A C60G, for which the yeast fitness is at most 0.5.

In the case of C11G C60U C62G A70G, the yeast fitness was at most 0.5.

With C11G C66G G68C, the yeast fitness was at most 0.5.

Regarding C11G U19A C22G U59A, the yeast fitness was at most 0.5.

On to C11G C34G A65U, for which the yeast fitness is at most 0.5.

Regarding C11G G12A C22U G39A U64A, the yeast fitness was at most 0.5.

Consider C11G U28C G67C, for which the yeast fitness was at most 0.5.

With C11G G50A C66G, the yeast fitness is at most 0.5.

With C11U A14C C27G C31U C49G G58C, the yeast fitness was at most 0.5.

Turning to C11G C30U A45G A57U C62U, the yeast fitness was at most 0.5.

Consider C11G C55U, for which the yeast fitness was at most 0.5.

Consider C11G C55A, for which the yeast fitness came to 0.756.

In the case of C11G C46U C49A C55U, the yeast fitness came to 0.661.

On to C11G G12A C30G C31G U32A C66U, for which the yeast fitness was at most 0.5.

As for C11G G41C A42C A43U, the yeast fitness is at most 0.5.

C11G G56A C62U: the yeast fitness was at most 0.5.

Take C11G U19A G25A C49U: the yeast fitness is at most 0.5.

On to C11G C33G A57U, for which the yeast fitness was at most 0.5.

Regarding C11G G41A G44C C66G, the yeast fitness was at most 0.5.

For C11G G12A C27U A43G G67A, the yeast fitness is 0.606.

C11G C22U A70U: the yeast fitness was at most 0.5.

On to C11G G23C A37G C49U C61U, for which the yeast fitness was at most 0.5.

As to C11G C27A C46G G50A C61U, the yeast fitness is at most 0.5.

As to C11G C34U A42C C61A A70U, the yeast fitness is at most 0.5.

Consider C11G C24U U28C C62A, for which the yeast fitness is at most 0.5.

Consider C11U A14C C27U C31U C33A G67C, for which the yeast fitness is at most 0.5.

For the variant C11G U13G A65C, the yeast fitness is at most 0.5.

Consider C11G G12A C31G A69U, for which the yeast fitness was at most 0.5.

Regarding C11G G18C, the yeast fitness came out at 0.611.

For C11G C29U U47C C66A, the yeast fitness was at most 0.5.

On to C11G C30G C31G U32A, for which the yeast fitness is at most 0.5.

With C11G G18A C24U, the yeast fitness is 0.542.

As to C11G C29A A40U, the yeast fitness was at most 0.5.

On to C11U A14C C27G C46G A65G, for which the yeast fitness was 0.52.

Consider C11G G23A C46A G68U, for which the yeast fitness worked out at 0.566.

As to C11G C29U, the yeast fitness is 0.557.

Take C11G C29G: the yeast fitness turned out to be 0.84.

On to C11G C31U C61G, for which the yeast fitness was 0.64.

Regarding C11G G17C C29U G51A C62U A69C, the yeast fitness is at most 0.5.

C11G U16A C29U C66A: the yeast fitness is at most 0.5.

For C11G U13C C27A U35A G48A U59C, the yeast fitness is at most 0.5.

Turning to C11G C29U C30U U54A, the yeast fitness is at most 0.5.

As for C11G C34A U53A, the yeast fitness was 0.609.

Turning to C11G G12C C60A C61A, the yeast fitness was at most 0.5.

C11G U32C C60G: the yeast fitness was at most 0.5.

For C11G C24G C27G G48C, the yeast fitness is at most 0.5.

Consider C11G U19C C34G C60A G67C, for which the yeast fitness was at most 0.5.

In the case of C11G C33A A40G C62A G67C, the yeast fitness was at most 0.5.

As to C11G C34A G58C C60G, the yeast fitness came out at 0.84.
